Assay results published in ChEMBL document CHEMBL1140890, “Ivermectin-derived leishmanicidal compounds” (Bioorg Med Chem, 2009).

Key:
[1] = Cytotoxicity against mouse peritoneal macrophages assessed as LDH release after 48 hrs; type: cell-based, Macrophage
Procedure, shortened: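 Mouse peritoneal macrophages at 2 × 10⁶ cells/well, 48 h at 37 °C in DMEM + 5% HIFCS with compound at 0, 10, 30, 90 µM in 0.5% DMSO. LDH released into medium measured by kit. Maximum and minimum release set by 2% Triton X-100 and 0.5% DMSO; means of triplicates.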

[2] = tested on: Leishmania amazonensis; test: Antileishmanial activity against GFP-tagged Leishmania amazonensis Josefa promastigotes after 72 hrs by fluorimetric assay; type: functional, organism-based
Procedure, shortened: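 GFP-transfected promastigotes (kept in DMEM + 10% HIFCS at 27 °C, periodically re-isolated from infected mice) seeded at 5 × 10⁵ cells/ml in DMEM, 5% HIFCS, 0.5% DMSO. Exposed to 0, 10, 30, 90 µM for 72 h at 27 °C. Fluorescence read at […] / 538 nm emission; IC50 from means of triplicates.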

[3] = Selectivity index, ratio of IC50 for mouse peritoneal macrophages to IC50 for Leishmania amazonensis Josefa amastigotes
Procedure, shortened: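 Macrophage LDH-release IC50 divided by intracellular amastigote IC50.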

[4] = tested on: Leishmania amazonensis; test: Antileishmanial activity against GFP-tagged Leishmania amazonensis Josefa amastigotes infected in mouse peritoneal macrophages after 72 hrs by fluorimetric assay; type: functional, organism-based
Procedure, shortened: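 Mouse peritoneal macrophages at 2 × 10⁶ cells/well, allowed to adhere, then infected 4 h at 37 °C with 10⁷ GFP-transfected fluorescent promastigotes. Free parasites washed off; cultured a further 72 h with compound at 0, 10, 30, 90 µM in 0.5% DMSO. Fluorescence read as for promastigotes. Maximum and minimum inhibition set by uninfected and untreated infected cells; means of triplicates.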

[5] = Leishmania amazonensis, Josefa, 72 h

Row | Compound | IC50 [2, 5] | IC50 [4, 5] | IC50 [2] | IC50 [4] | IC50 ([1]; Mus musculus, Macrophage, 48 h) | Ratio IC50 [3] | IC50 ([1]; macrophage)
1 | CC[C@H](C)[C@H]1O[C@]2(CC[C@@H]1C)C[C@@H]1C[C@@H](C/C=C(\C)[C@@H](O[C@H]3C[C@H](OC)[C@@H](O[C@H]4C[C@H](OC)[C@@H](O)[C@H](C)O4)[C@H](C)O3)[C@@H](C)/C=C/C=C3\CO[C@@H]4[C@H](O)[C@@H](C)C=C(C(=O)O1)[C@]34O)O2 | 13.8 µM | 3.6 µM |  |  | 65.5 µM | 18.2 | 
2 | D-glutonic acid, 2,4:2',4'-O-[oxybis-(oxidostibylidyne)]bis-, trisodium salt, nonahydrate |  |  |  |  |  | > 5 | 
3 | CO[C@H]1C[C@H](O[C@H]2[C@H](C)O[C@@H](O[C@H](C(C)O)[C@@H](C)CO)C[C@@H]2OC)O[C@@H](C)[C@@H]1O (some centres undefined) | > 90 µM | > 90 µM |  |  | 86.2 µM | <1 | 
4 | CC[C@H](C)[C@H]1O[C@]2(CC[C@@H]1C)C[C@@H](O)C[C@@H](C/C=C(\C)[C@@H](O[C@H]1C[C@H](OC)[C@@H](O)[C@H](C)O1)[C@@H](C)CO)O2 [NORTHERN MONOSACCHARIDE] | 65.7 µM | 41.5 µM |  |  | 32.1 µM | 0.8 | 
5 | IVERMECTIN [listing 1 of 2 here] |  |  | 7 µM | 5 µM |  |  | 72.4 µM
6 | CC[C@H](C)[C@H]1O[C@]2(CC[C@@H]1C)C[C@@H](O)C[C@@H](C/C=C(\C)[C@@H](O)[C@@H](C)CO)O2 [NORTHERN AGLYCONE] | > 90 µM | 30.5 µM |  |  | > 90 µM | >3 | 
7 | IVERMECTIN [listing 2 of 2 here] |  |  |  |  |  | 14.5 | 
8 | CC[C@H](C)[C@H]1O[C@]2(CC[C@@H]1C)C[C@@H](O)C[C@@H](C/C=C(\C)[C@@H](O[C@H]1C[C@H](OC)[C@@H](O[C@H]3C[C@H](OC)[C@@H](O)[C@H](C)O3)[C@H](C)O1)[C@@H](C)CO)O2 | 17.1 µM | 13.2 µM |  |  | 55 µM | 4.2 | 
9 | CCOC(=O)[C@@H]1C=C(C)[C@@H](O)[C@H]2OC/C(=C\CO)[C@]21O [SOUTHERN DIOL] | > 90 µM | 38.6 µM |  |  | > 90 µM | >2.3 | 
10 | CC[C@H](C)[C@H]1O[C@]2(CC[C@@H]1C)C[C@@H](O)C[C@@H](CCO)O2 [SPIRODIOL] | > 90 µM | 54.5 µM |  |  | > 90 µM | >1.7 | 
11 | CCOC(=O)C1=C[C@H](C)[C@@H](O)[C@H]2OC/C(=C\CO)[C@@]12O | > 90 µM | 13.8 µM |  |  | > 90 µM | >6.5 | 

Further compounds by falling IC50 [2, 5], results first:

Row | IC50 [2, 5] | IC50 [4, 5] | IC50 [2] | IC50 [4] | Compound | IC50 ([1]; Mus musculus, Macrophage, 48 h) | Ratio IC50 [3] | IC50 ([1]; macrophage)
12 | 10.7 µM | 6.5 µM |  |  | CCOC(=O)[C@@H]1C=C(C)[C@@H](O)[C@H]2OC/C(=C\C=C\[C@H](C)[C@H](O[C@H]3C[C@H](OC)[C@@H](O[C@H]4C[C@H](OC)[C@@H](O)[C@H](C)O4)[C@H](C)O3)/C(C)=C/C[C@@H]3C[C@H](O)C[C@]4(CC[C@H](C)[C@@H]([C@@H](C)CC)O4)O3)[C@]21O | 42.9 µM | 6.6 | 
13 | 8.3 µM | 32 µM |  |  | CC[C@H](C)[C@H]1O[C@]2(CC[C@@H]1C)C[C@@H]1C[C@@H](C/C=C(\C)[C@@H](O)[C@@H](C)/C=C/C=C3\CO[C@@H]4[C@H](O)C(C)=C[C@@H](C(=O)O1)[C@]34O)O2 [IVM AGLYCONE] | > 90 µM | >2.8 | 
14 | 7.7 µM | 29.7 µM |  |  | CC[C@H](C)[C@H]1O[C@]2(CC[C@@H]1C)C[C@@H]1C[C@@H](C/C=C(\C)[C@@H](O[C@H]3C[C@H](OC)[C@@H](O)[C@H](C)O3)[C@@H](C)/C=C/C=C3\CO[C@@H]4[C@H](O)C(C)=C[C@@H](C(=O)O1)[C@]34O)O2 | > 90 µM | >3 | 
15 | 4.4 µM |  |  |  | C[C@@H]1[C@H](O)[C@@H](C)/C=C/C=C/C=C/C=C/C=C/C=C/C=C/[C@H](O[C@@H]2O[C@H](C)[C@@H](O)[C@H](N)[C@@H]2O)C[C@@H]2O[C@](O)(C[C@@H](O)C[C@@H](O)[C@H](O)CC[C@@H](O)C[C@@H](O)CC(=O)O[C@H]1C)C[C@H](O)[C@H]2C(=O)O [AMPHOTERICIN B] |  |  | 
16 | 2.8 µM | 4.6 µM |  |  | CCOC(=O)C1=C[C@H](C)[C@@H](O)[C@H]2OC/C(=C\C=C\[C@H](C)[C@H](O[C@H]3C[C@H](OC)[C@@H](O[C@H]4C[C@H](OC)[C@@H](O)[C@H](C)O4)[C@H](C)O3)/C(C)=C/C[C@@H]3C[C@H](O)C[C@]4(CC[C@H](C)[C@@H]([C@@H](C)CC)O4)O3)[C@@]12O | 27.1 µM | 5.8 | 
